Results taken from ChEMBL document CHEMBL2417493, “Novel cycloalkylthiophene-imine derivatives bearing benzothiazole scaffold: synthesis, characterization and antiviral activity evaluation” (Bioorg Med Chem Lett, 2013).
≈ marks a conversion by molar mass, not a printed value. Calls of active or inactive are those of the source. The calls are words filed in the database; no cut-off is given here.

Experiments:
[1] = Selectivity index, ratio of CC50 for human HeLa cells to EC50 for Adenovirus type 7 infected in human HeLa cells; assay type: toxicity, cell-based; conditions: read-out: Ratio CC50/EC50
Outline: (§1)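 Antiviral pairings were EV71 in RD cells, CVB5 in HepG2 cells and ADV7 in HeLa cells. Compounds were added […], and total infectivity was read by crystal violet staining. EC50 is the concentration that cut viral replication by 50%. CC50 came from MTT relative to 0.1% DMSO mock control. SI = CC50/EC50. Data are from three independent experiments.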

Coxsackievirus B5 [2] = test: Antiviral activity against Coxsackievirus B5 infected in human HepG2 cells assessed as inhibition of virus-induced cytopathogenicity after 48 hrs by crystal violet staining method; assay type: functional, organism-based; conditions: for EC50: Enterovirus B, HepG2, 48 h
Outline: (§2)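 Virus–cell pairings were EV71 in RD, CVB5 in HepG2, ADV7 in HeLa and influenza A H1N1 in MDCK. Compounds were added […], and total infectivity was read by crystal violet staining. EC50 is the concentration reducing viral replication by 50%. Values are mean SD of three independent experiments.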

Enterovirus [3] = test: Antiviral activity against Enterovirus 71 infected in human rhabdomyosarcoma cells assessed as inhibition of virus-induced cytopathogenicity at 32 ug/ml after 48 hrs by crystal violet staining method; assay type: functional; conditions: for inhibition at 32 µg/mL: Enterovirus, 71, 48 h
Outline: (§3)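 Single-concentration screen with these pairings: RD/EV71, HepG2/CVB5, HeLa/ADV7, MDCK/H1N1. Cells were infected and kept 48 h in the presence of compound at one fixed concentration; some EV71 tests used the lower level. Inhibition of virus proliferation was read by crystal violet staining.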

unidentified adenovirus [4] = test: Antiviral activity against Adenovirus type 7 infected in human HeLa cells assessed as inhibition of virus-induced cytopathogenicity after 48 hrs by crystal violet staining method; assay type: functional, organism-based; conditions: for EC50: unidentified adenovirus, type 7, HeLa, 48 h; outline: as §2
unidentified adenovirus [5] = test: Antiviral activity against Adenovirus type 7 infected in human HeLa cells assessed as inhibition of virus-induced cytopathogenicity at 32 ug/ml after 48 hrs by crystal violet staining method; assay type: functional; conditions: for inhibition at 32 µg/mL: type 7, HeLa; outline: as §3
Enterovirus [6] = test: Antiviral activity against Enterovirus 71 infected in human rhabdomyosarcoma cells assessed as inhibition of virus-induced cytopathogenicity after 48 hrs by crystal violet staining method; assay type: functional, organism-based; conditions: for EC50: Enterovirus, 71, 48 h; outline: as §2
[7] = Cytotoxicity against human rhabdomyosarcoma cells after 72 hrs by MTT assay; assay type: cell-based, Rhabdomyosarcoma cell
Outline: (§4)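 MTT assay on RD (rhabdomyosarcoma), HepG2 and HeLa cell lines. CC50 is the concentration that cut cell viability by 50% relative to 0.1% DMSO-treated mock-control cells. Values are mean and SD of three independent experiments.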

[8] = Cytotoxicity against human HeLa cells after 72 hrs by MTT assay; assay type: cell-based; outline: as §4
Influenza A virus [9] = test: Antiviral activity against influenza A virus H1N1 infected in dog MDCK cells assessed as inhibition of virus-induced cytopathogenicity after 48 hrs by crystal violet staining method; assay type: functional, organism-based; outline: as §2
[10] = Cytotoxicity against human HepG2 cells after 72 hrs by MTT assay; assay type: cell-based; outline: as §4
[11] = Selectivity index, ratio of CC50 for human rhabdomyosarcoma cells to EC50 for Enterovirus 71 infected in human rhabdomyosarcoma cells; assay type: toxicity; conditions: read-out: Ratio CC50/EC50; outline: as §1
Coxsackievirus B5 [12] = test: Antiviral activity against Coxsackievirus B5 infected in human HepG2 cells assessed as inhibition of virus-induced cytopathogenicity at 32 ug/ml after 48 hrs by crystal violet staining method; assay type: functional; conditions: for inhibition at 32 µg/mL: Enterovirus B, HepG2, 48 h; outline: as §3
Influenza A virus [13] = test: Antiviral activity against influenza A virus H1N1 infected in dog MDCK cells assessed as inhibition of virus-induced cytopathogenicity at 32 ug/ml after 48 hrs by crystal violet staining method; assay type: functional, organism-based; outline: as §3
[14] = Selectivity index, ratio of CC50 for human HepG2 cells to EC50 for Coxsackievirus B5 infected in human HepG2 cells; assay type: toxicity, cell-based; conditions: read-out: Ratio CC50/EC50; outline: as §1
Enterovirus [15] = test: Antiviral activity against Enterovirus 71 infected in human rhabdomyosarcoma cells assessed as inhibition of virus-induced cytopathogenicity at 16 ug/ml after 48 hrs by crystal violet staining method; assay type: functional; conditions: Enterovirus, 71, 48 h; outline: as §3

Row | SMILES | selectivity ratio [1] | EC50 (Coxsackievirus B5 [2]) [µg/mL] | EC50 (unidentified adenovirus [4]) [µg/mL] | inhibition at 32 µg/mL (unidentified adenovirus [5]) [%] | EC50 (Enterovirus [6]) [µg/mL] | CC50 at 72 h [7] [µg/mL] | CC50 at 72 h [8] [µg/mL] | inhibition (INH) (Influenza A virus [9]) [%] | CC50 at 72 h [10] [µg/mL] | selectivity ratio [11] | inhibition at 32 µg/mL (Coxsackievirus B5 [12]) [%] | inhibition (Influenza A virus [13]) | selectivity ratio [14] | inhibition (Coxsackievirus B5 [2]) | inhibition (unidentified adenovirus [4]) | inhibition (Enterovirus [6]) | further results
1 | Oc1ccccc1/C=N/c1sc2c(c1-c1nc3ccccc3s1)CCC2 | 9.6 | 11.1 (≈ 29.5 µM) | 17.4 (≈ 46.2 µM) | 60 | 7.9 (≈ 21 µM) | 100 (≈ 266 µM) | 168 (≈ 446 µM) | <50 | 156 (≈ 414 µM) | 12.6 | 60 | Active | 13.8 | – | – | – | inhibition at 32 µg/mL (Enterovirus [3]): 50%
2 | Fc1ccc(/C=N/c2sc3c(c2-c2nc4ccccc4s2)CCCC3)cc1 | 13.1 | 9.7 (≈ 24.7 µM) | 21.1 (≈ 53.8 µM) | 60 | 6.9 (≈ 17.6 µM) | 230 (≈ 586 µM) | 277 (≈ 705 µM) | <50 | 324 (≈ 826 µM) | 32.8 | 60 | Active | 33.2 | Dose-dependent effect | Dose-dependent effect | Dose-dependent effect | inhibition at 16 µg/mL (Enterovirus [15]): 60%
3 | Nc1sc2c(c1-c1nc3cc(Cl)ccc3s1)CCCC2 | 20.9 | 3.5 (≈ 10.9 µM) | 5 (≈ 15.6 µM) | – | 1.3 (≈ 4.05 µM) | 43.5 (≈ 136 µM) | 107 (≈ 333 µM) | <50 | 93.7 (≈ 292 µM) | 33.7 | – | – | 26.7 | Dose-dependent effect | Dose-dependent effect | Dose-dependent effect | –
4 | C(=N\c1sc2c(c1-c1nc3ccccc3s1)CCCC2)/c1ccccc1 | 26.5 | 32.9 (≈ 87.8 µM) | 12.5 (≈ 33.4 µM) | 60 | 14.2 (≈ 37.9 µM) | 71.1 (≈ 190 µM) | 333 (≈ 890 µM) | <50 | 308 (≈ 821 µM) | 4.9 | 60 | Active | 9.3 | – | – | – | inhibition at 32 µg/mL (Enterovirus [3]): 60%
5 | Nc1sc2c(c1-c1nc3cc(Cl)ccc3s1)CCC2 | 7.6 | 6.4 (≈ 20.9 µM) | 9.8 (≈ 31.9 µM) | – | 1.2 (≈ 3.91 µM) | 59.1 (≈ 193 µM) | 75.1 (≈ 245 µM) | <50 | 67.8 (≈ 221 µM) | 46.9 | – | – | 10.4 | Dose-dependent effect | Dose-dependent effect | Dose-dependent effect | –
6 | Oc1ccccc1/C=N/c1sc2c(c1-c1nc3cc(Cl)ccc3s1)CCC2 | – | – | – | – | 13.9 (≈ 33.8 µM) | 269 (≈ 655 µM) | 251 (≈ 610 µM) | <50 | 210 (≈ 511 µM) | 19.2 | – | Active | – | – | – | – | inhibition (INH) (Coxsackievirus B5 [2]): <50%; inhibition (Enterovirus [3]): Active; inhibition (INH) (unidentified adenovirus [4]): <50%; inhibition (unidentified adenovirus [5]): Active; inhibition (Coxsackievirus B5 [12]): Active
7 | Oc1ccccc1/C=N/c1sc2c(c1-c1nc3ccccc3s1)CCCC2 | 11.1 | 5.4 (≈ 13.8 µM) | 10.8 (≈ 27.7 µM) | 60 | 2 (≈ 5.12 µM) | 42.4 (≈ 108 µM) | 122 (≈ 312 µM) | <50 | 114 (≈ 292 µM) | 20.3 | 60 | Active | 20.8 | Dose-dependent effect | Dose-dependent effect | Dose-dependent effect | inhibition at 16 µg/mL (Enterovirus [15]): 60%
8 | NC(=O)c1ncn([C@@H]2O[C@H](CO)[C@@H](O)[C@H]2O)n1 [RIBAVIRIN] | > 15 | 22.3 (≈ 91.3 µM) | 27.8 (≈ 114 µM) | – | 49.2 (≈ 201 µM) | > 500 | > 500 | – | > 500 | > 10 | – | – | > 20 | – | – | – | –
9 | Nc1sc2c(c1-c1nc3ccccc3s1)CCCC2 | – | 14.5 (≈ 50.6 µM) | – | – | 14.1 (≈ 49.2 µM) | 253 (≈ 883 µM) | 475 (≈ 1660 µM) | <50 | 163 (≈ 570 µM) | 17.8 | – | – | 11.9 | – | – | – | inhibition (INH) (unidentified adenovirus [4]): <50%
